According to ChEMBL document CHEMBL2346649, “Novel pseudopeptides incorporating a benzodiazepine-based turn mimetic--targeting Mycobacterium tuberculosis ribonucleotide reductase” (Bioorg Med Chem, 2013):

Columns and labels:
[1] = Inhibition of Mycobacterium tuberculosis ribonucleotide reductase by [3H]CDP assay
Outline: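 CDP reduction is read as cpm. IC50 is the concentration giving a 50% cpm reduction, averaged from three separate experiments with standard deviation.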

[2] = molecular target: T1, Ribonucleoside-diphosphate reductase subunit alpha (Mycobacterium tuberculosis, UniProt P9WH75); experiment: Displacement of Dansyl-Gly-Ser-Gly-Glu-Asp-Asp-Asp-Trp-Asp-Phe from C-terminal R1 subunit of Mycobacterium tuberculosis ribonucleotide reductase by fluorescence polarization assay
T1 sequence (P9WH75 whole entry): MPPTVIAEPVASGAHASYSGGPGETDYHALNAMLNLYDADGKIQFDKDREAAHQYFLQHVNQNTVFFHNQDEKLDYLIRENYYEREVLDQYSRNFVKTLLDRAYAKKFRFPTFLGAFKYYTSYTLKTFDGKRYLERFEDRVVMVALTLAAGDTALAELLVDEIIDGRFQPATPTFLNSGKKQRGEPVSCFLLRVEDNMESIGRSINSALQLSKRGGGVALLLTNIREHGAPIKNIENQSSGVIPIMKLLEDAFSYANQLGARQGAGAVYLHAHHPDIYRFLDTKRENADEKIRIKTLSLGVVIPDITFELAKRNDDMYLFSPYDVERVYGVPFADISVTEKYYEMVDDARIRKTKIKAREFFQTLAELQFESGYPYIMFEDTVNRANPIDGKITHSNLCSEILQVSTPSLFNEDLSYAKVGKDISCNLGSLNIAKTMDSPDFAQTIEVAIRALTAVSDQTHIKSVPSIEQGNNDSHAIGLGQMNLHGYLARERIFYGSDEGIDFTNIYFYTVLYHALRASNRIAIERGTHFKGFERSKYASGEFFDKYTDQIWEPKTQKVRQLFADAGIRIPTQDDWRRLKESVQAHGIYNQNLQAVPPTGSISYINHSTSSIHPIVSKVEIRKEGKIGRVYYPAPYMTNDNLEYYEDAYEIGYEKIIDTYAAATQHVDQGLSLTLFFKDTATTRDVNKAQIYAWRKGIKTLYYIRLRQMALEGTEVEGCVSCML
Outline: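 Competitive fluorescence polarization: compounds compete with a fluorescent probe carrying the R2 C-terminal sequence for binding to M. tuberculosis R1, and dissociation constants (KD2) are derived. Compound stocks are 5–25 mM in 100% DMSO.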

Molecule | IC50 [1] [µM] | Kd [2] [µM]
CC(=O)N[C@@H](CCC(=O)O)C(=O)N[C@@H](CC(=O)O)C(=O)N[C@@H](CC(=O)O)C(=O)N[C@@H](CC(=O)O)C(=O)Nc1cccc2c1N[C@@H](Cc1c[nH]c3ccccc13)C(=O)N(CC(=O)N[C@@H](Cc1ccccc1)C(=O)O)C2 | 64 | 27
O=C(Nc1cccc2c1N[C@@H](Cc1c[nH]c3ccccc13)C(=O)N(CCO)C2)OCC1c2ccccc2-c2ccccc21 | 171 | 26
O=C(O)C[C@H](NC(=O)OCC1c2ccccc2-c2ccccc21)C(=O)Nc1cccc2c1N[C@@H](Cc1c[nH]c3ccccc13)C(=O)N(CC(=O)N[C@@H](Cc1ccccc1)C(=O)O)C2 |  | 1.6
CC(=O)N[C@@H](CC(=O)O)C(=O)Nc1cccc2c1N[C@@H](Cc1c[nH]c3ccccc13)C(=O)N(CC(=O)N[C@@H](Cc1ccccc1)C(=O)O)C2 |  | > 150
Ac-EDDDWDF-OH | 20 | 8.3
O=C(O)CN1Cc2cccc(NC(=O)OCC3c4ccccc4-c4ccccc43)c2N[C@@H](Cc2c[nH]c3ccccc23)C1=O | 24 | 8.1
CC(=O)N[C@@H](CCC(=O)O)C(=O)N[C@@H](CC(=O)O)C(=O)N[C@@H](CC(=O)O)C(=O)Nc1cccc2c1N[C@@H](Cc1c[nH]c3ccccc13)C(=O)N(CC(=O)N[C@@H](Cc1ccccc1)C(=O)O)C2 |  | 81
